The values below come from ChEMBL document CHEMBL1123544, “Syntheses of 5,6,7- and 5,7,8-trioxygenated 3',4'-dihydroxyflavones having alkoxy groups and their inhibitory activities against arachidonate 5-lipoxygenase” (J Med Chem, 1986).

pIC50: −log10 of the molar value.

The test has as its target T1, Polyunsaturated fatty acid 5-lipoxygenase (Rattus norvegicus, UniProt P12527).
T1 sequence (P12527 whole entry): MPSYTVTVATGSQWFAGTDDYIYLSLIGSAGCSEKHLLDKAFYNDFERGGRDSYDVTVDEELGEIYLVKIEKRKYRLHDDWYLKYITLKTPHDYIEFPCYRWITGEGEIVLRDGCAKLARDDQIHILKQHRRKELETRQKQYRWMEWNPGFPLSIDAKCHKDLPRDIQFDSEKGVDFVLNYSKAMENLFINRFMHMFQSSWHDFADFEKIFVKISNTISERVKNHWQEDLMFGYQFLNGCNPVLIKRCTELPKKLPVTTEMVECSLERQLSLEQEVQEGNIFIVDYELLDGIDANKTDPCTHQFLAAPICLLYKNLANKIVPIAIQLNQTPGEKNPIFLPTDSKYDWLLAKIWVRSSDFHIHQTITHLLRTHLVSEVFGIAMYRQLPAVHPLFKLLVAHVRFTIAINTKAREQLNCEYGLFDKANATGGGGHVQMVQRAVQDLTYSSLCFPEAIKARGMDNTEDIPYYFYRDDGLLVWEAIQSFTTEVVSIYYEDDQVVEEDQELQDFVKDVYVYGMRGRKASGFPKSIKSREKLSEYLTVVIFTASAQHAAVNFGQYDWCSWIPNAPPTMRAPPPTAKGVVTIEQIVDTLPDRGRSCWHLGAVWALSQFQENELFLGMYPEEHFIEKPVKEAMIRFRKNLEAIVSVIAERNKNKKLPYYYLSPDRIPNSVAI
The test can be described thus: Ability to inhibit 5-lipoxygenase in rat basophilic leukemia cells. In kind it is cell-based, RBL-1. In short, it runs like this:
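Enzyme: RBL cell sonicate high-speed supernatant, 25–50% ammonium sulfate cut, desalted on Sephadex G-25 (68 μg protein). Compound in ethanol preincubated 5 min with enzyme. Reaction started with 25 μM [1-14C]arachidonic acid, 30 °C for 5 min in 50 mM potassium phosphate pH 7.4 with 2 mM ATP and 2 mM CaCl2. Radio-TLC of 5-HPETE; IC50 from concentration series.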
For the compound `CCCCCCCCCCOc1c(OC)cc2oc(-c3ccc(OC(C)=O)c(OC(C)=O)c3)cc(=O)c2c1OC`, the pIC50 (in general, the IC50 on a negative log10 scale, so that one unit is a factor of ten) is 7.52. `CCCCCCCCCCCCOc1cc(OC)c2c(=O)cc(-c3ccc(O)c(O)c3)oc2c1OC` gave a pIC50 of 7.48. The pIC50 values of the last two compounds are within 0.2 log units of each other.

`COc1cc2oc(-c3ccc(O)c(O)c3)cc(=O)c2c(OCCC(C)C)c1OC` gave a pIC50 of 7.80. With `CCCCCCCCCCCCCCOc1c(OC)cc2oc(-c3ccc(O)c(O)c3)cc(=O)c2c1OC`, the pIC50 was 7.15. The same measure for `COc1cc2oc(-c3ccc(O)c(O)c3)cc(=O)c2c(O)c1OC` [CIRSILIOL]: 7.02; for `CCCCCCCCCCOc1c(OC)cc2oc(-c3ccc(O)c(O)c3)cc(=O)c2c1OC`: 7.77. Turning to `COc1cc(O)c2c(=O)cc(-c3ccc(O)c(O)c3)oc2c1OC`, the pIC50 is 6.96. `CCCCCCCCCCCCCCOc1c(OC)c(OC)cc2oc(-c3ccc(O)c(O)c3)cc(=O)c12`: the pIC50 is 7.55. On to `CCCCCCCCCCCCOc1cc2oc(-c3ccc(O)c(O)c3)cc(=O)c2c(OC)c1OC`, for which the pIC50 is 7.00. The same measure for `CCCCCCCCOc1c(OC)cc2oc(-c3ccc(O)c(O)c3)cc(=O)c2c1OC`: 7.66. The value for `CCCCCCCCOc1c(OC)cc2oc(-c3ccc(OC(C)=O)c(OC(C)=O)c3)cc(=O)c2c1OC` was 7.38; that for `CCCCCCCCCCCCCCOc1c(OC)cc2oc(-c3ccc(O)c(O)c3)cc(=O)c2c1O` was 5.00.

Consider `CCCCCCCCOc1c(OC)cc2oc(-c3ccc(O)c(O)c3)cc(=O)c2c1O`, for which the pIC50 is 7.96. On to `CCCCCOc1c(OC)cc2oc(-c3ccc(O)c(O)c3)cc(=O)c2c1O`, for which the pIC50 is 7.66.

In turn, `CCCCCCCCCCCCOc1c(OC)cc2oc(-c3ccc(O)c(O)c3)cc(=O)c2c1O` had a pIC50 of 7.59.

`CCCCCOc1c(OC)cc2oc(-c3ccc(OC(C)=O)c(OC(C)=O)c3)cc(=O)c2c1OC` showed a negative-log IC50 (pIC50) of 7.55. The pIC50 values of the last two compounds are within 0.2 log units of each other. The same measure for `COc1cc2oc(-c3ccc(O)c(O)c3)cc(=O)c2c(O)c1OCCC(C)C`: 8.05; for `CCCCCCCCCCCCOc1cc2oc(-c3ccc(O)c(O)c3)cc(=O)c2c(O)c1OC`: 6.85; for `CCCCCCCCCCCCOc1c(OC)cc(O)c2c(=O)cc(-c3ccc(O)c(O)c3)oc12`: 6.96. For `CCCCCCCCCCCCCCCCOc1c(OC)c(OC)cc2oc(-c3ccc(O)c(O)c3)cc(=O)c12`, the pIC50 was 6.85. The value for `CCCCCCCCCCCCOc1cc(O)c2c(=O)cc(-c3ccc(O)c(O)c3)oc2c1OC` was 6.74. The value for `CCCCCCCCCCOc1c(OC)cc2oc(-c3ccc(O)c(O)c3)cc(=O)c2c1O` was 7.96; that for `CCCCCCCCCCCCCCCCOc1c(OC)cc2oc(-c3ccc(O)c(O)c3)cc(=O)c2c1O` was 5.00.

For `CCCCCOc1c(OC)cc2oc(-c3ccc(O)c(O)c3)cc(=O)c2c1OC`, the pIC50 is 7.46.

In turn, `CCCCOc1c(OC)c(OC)cc2oc(-c3ccc(O)c(O)c3)cc(=O)c12` showed a pIC50 of 7.35. The same measure for `CCCCCCCCCCCCOc1c(OC)c(OC)cc2oc(-c3ccc(O)c(O)c3)cc(=O)c12`: 7.74.

In turn, `CCCCCCCCOc1c(OC)c(OC)cc2oc(-c3ccc(O)c(O)c3)cc(=O)c12` gave a pIC50 of 7.72. The pIC50 values of the last two compounds are within 0.2 log units of each other.

Consider `CCCCCCCCCCCCCCCCCCOc1c(OC)cc2oc(-c3ccc(O)c(O)c3)cc(=O)c2c1O`, for which the pIC50 is 5.00. The value for `COc1cc2oc(-c3ccc(O)c(O)c3)cc(=O)c2c(OC)c1OCCC(C)C` was 7.59.

For `CCCCCCCCCCCCCCCCOc1c(OC)cc2oc(-c3ccc(O)c(O)c3)cc(=O)c2c1OC`, the pIC50 is 5.82. Compared with the last compound, the pIC50 is 1.77 log units lower. The value for `CCCCCCOc1c(OC)cc2oc(-c3ccc(OC(C)=O)c(OC(C)=O)c3)cc(=O)c2c1OC` was 7.30. The value for `CCCCCCCCCCCCOc1c(OC)cc2oc(-c3ccc(O)c(O)c3)cc(=O)c2c1OC` was 7.52; that for `CCCCCCCCCCCCOc1cc(OC)c(OC)c2oc(-c3ccc(O)c(O)c3)cc(=O)c12` was 7.66. The same measure for `CCCCCCCCCCCCOc1c(OC)cc2oc(-c3ccc(OC(C)=O)c(OC(C)=O)c3)cc(=O)c2c1OC`: 7.12. Compound `CCCCCCOc1c(OC)c(OC)cc2oc(-c3ccc(O)c(O)c3)cc(=O)c12` had a pIC50 of 7.82. This pIC50 is 0.70 log units higher than that of the compound before. `CCCCCOc1c(OC)c(OC)cc2oc(-c3ccc(O)c(O)c3)cc(=O)c12` gave a pIC50 of 7.49.

The compound `COc1cc(OC)c2c(=O)cc(-c3ccc(O)c(O)c3)oc2c1OC` had a pIC50 of 6.37. Compound `COc1cc2oc(-c3ccc(OC(C)=O)c(OC(C)=O)c3)cc(=O)c2c(OC)c1OC` showed a pIC50 of 6.00. For the compound `CCCCCCCCCCCCCCCCCCOc1c(OC)c(OC)cc2oc(-c3ccc(O)c(O)c3)cc(=O)c12`, the pIC50 is 5.05.

Regarding `COc1cc2oc(-c3ccc(O)c(O)c3)cc(=O)c2c(OC)c1OC`, the pIC50 is 6.62. The same measure for `CCCCCCCCCCCCCCCCCCOc1c(OC)cc2oc(-c3ccc(O)c(O)c3)cc(=O)c2c1OC`: 5.00; for `CCCCCCCCCCOc1c(OC)c(OC)cc2oc(-c3ccc(O)c(O)c3)cc(=O)c12`: 7.74. The same measure for `CCCCCCCCCCCCOc1c(OC)cc(OC)c2c(=O)cc(-c3ccc(O)c(O)c3)oc12`: 6.96. Turning to `CCCCOc1c(OC)cc2oc(-c3ccc(O)c(O)c3)cc(=O)c2c1OC`, the pIC50 was 7.28. The value for `CCCCCCCCCCCCCCCCCCOc1c(OC)cc2oc(-c3ccc(OC(C)=O)c(OC(C)=O)c3)cc(=O)c2c1OC` was 5.00; that for `CCCCCCOc1c(OC)cc2oc(-c3ccc(O)c(O)c3)cc(=O)c2c1O` was 7.70. The same measure for `CCCCCCCCCCCCCCOc1c(OC)cc2oc(-c3ccc(OC(C)=O)c(OC(C)=O)c3)cc(=O)c2c1OC`: 5.00. Take `CCCCOc1c(OC)cc2oc(-c3ccc(OC(C)=O)c(OC(C)=O)c3)cc(=O)c2c1OC`: the pIC50 is 7.00.

`CCCCOc1c(OC)cc2oc(-c3ccc(O)c(O)c3)cc(=O)c2c1O` had a pIC50 of 7.82.

With `CCCCCCCCCCCCCCCCOc1c(OC)cc2oc(-c3ccc(OC(C)=O)c(OC(C)=O)c3)cc(=O)c2c1OC`, the pIC50 was 5.00. As for `CCCCCCOc1c(OC)cc2oc(-c3ccc(O)c(O)c3)cc(=O)c2c1OC`, the pIC50 is 7.85.
